Reference: ChEMBL document CHEMBL4138139, “Discovery of VU6005649, a CNS Penetrant mGlu7/8 Receptor PAM Derived from a Series of Pyrazolo[1,5-a]pyrimidines” (ACS Med Chem Lett, 2017)

What was measured:
Rattus norvegicus [1] = organism: Rattus norvegicus; test: Time at which total brain concentration stays above in vitro mGlu7 EC50 in rat; format: ADME, organism-based; settings: in vivo
Cytochrome P450 2C9 = Cytochrome P450 2C9 (Homo sapiens, UniProt P11712); test: Inhibition of CYP2C9 in human liver microsomes using diclofenac as substrate preincubated for 15 mins followed by NADPH addition measured after 8 mins by LC-MS/MS analysis; format: ADME
Chain of Cytochrome P450 2C9 (P11712 whole entry): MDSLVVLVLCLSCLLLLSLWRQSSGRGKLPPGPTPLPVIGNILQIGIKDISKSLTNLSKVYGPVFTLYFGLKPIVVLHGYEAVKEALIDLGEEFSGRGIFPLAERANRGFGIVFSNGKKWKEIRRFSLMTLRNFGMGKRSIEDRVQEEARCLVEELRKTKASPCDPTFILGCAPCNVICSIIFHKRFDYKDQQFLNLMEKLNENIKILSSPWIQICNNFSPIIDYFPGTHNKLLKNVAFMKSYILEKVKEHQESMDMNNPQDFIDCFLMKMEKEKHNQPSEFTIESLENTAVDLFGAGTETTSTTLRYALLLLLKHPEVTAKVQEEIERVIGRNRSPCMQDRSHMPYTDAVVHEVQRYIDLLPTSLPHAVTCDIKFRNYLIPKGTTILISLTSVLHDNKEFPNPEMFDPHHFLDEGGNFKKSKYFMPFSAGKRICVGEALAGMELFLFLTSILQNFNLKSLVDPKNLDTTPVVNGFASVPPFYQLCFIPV

Mus musculus = test: Antipsychotic activity in wild-type contextual fear conditioning C57/B6 mouse model assessed as pro-cognitive effects on associative learning by measuring freezing at 50 mg/kg, ip treated 15 mins prior to training measured during 3 mins testing period (reference value: 65.5 +/- […])
[2] = target: Epidermal growth factor receptor (Homo sapiens) (UniProt P00533); test: Displacement of [125I] EGF from EGFR in human A431 cells at 10 uM after 60 mins by scintillation counting method relative to control; format: cell-based
Chain of Epidermal growth factor receptor (Homo sapiens) (P00533 whole entry): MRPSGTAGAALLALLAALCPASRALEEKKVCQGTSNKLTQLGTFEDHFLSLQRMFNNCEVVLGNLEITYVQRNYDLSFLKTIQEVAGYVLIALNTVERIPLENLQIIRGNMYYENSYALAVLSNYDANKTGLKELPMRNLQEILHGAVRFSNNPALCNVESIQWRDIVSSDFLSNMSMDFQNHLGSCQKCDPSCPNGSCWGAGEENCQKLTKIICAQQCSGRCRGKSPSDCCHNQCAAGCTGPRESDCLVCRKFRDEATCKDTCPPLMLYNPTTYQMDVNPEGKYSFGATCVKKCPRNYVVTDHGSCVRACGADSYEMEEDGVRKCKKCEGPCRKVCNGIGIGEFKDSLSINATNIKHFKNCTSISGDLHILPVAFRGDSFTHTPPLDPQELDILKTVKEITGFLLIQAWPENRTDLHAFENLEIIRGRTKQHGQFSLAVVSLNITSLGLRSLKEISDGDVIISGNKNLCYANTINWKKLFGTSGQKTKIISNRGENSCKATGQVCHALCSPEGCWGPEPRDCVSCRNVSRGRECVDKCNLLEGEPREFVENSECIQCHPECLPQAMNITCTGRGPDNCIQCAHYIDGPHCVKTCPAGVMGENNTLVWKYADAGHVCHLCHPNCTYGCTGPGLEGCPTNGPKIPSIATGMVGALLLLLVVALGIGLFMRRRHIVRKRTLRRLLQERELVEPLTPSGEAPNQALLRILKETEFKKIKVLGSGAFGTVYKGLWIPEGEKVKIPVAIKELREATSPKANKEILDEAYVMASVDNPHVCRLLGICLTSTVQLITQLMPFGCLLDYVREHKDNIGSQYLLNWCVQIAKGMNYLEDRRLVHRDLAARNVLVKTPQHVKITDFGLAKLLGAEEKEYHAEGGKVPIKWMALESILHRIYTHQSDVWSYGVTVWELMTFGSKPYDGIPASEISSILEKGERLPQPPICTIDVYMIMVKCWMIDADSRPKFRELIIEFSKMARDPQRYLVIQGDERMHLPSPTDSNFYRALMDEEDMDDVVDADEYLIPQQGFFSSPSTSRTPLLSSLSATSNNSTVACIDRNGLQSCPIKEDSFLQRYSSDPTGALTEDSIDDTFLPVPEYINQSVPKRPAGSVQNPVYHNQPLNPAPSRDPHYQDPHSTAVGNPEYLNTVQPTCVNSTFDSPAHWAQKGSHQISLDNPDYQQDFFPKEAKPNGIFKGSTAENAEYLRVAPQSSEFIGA
Procedure, shortened: (§1)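 Single-concentration screen at 10 μM in an outsourced profiling panel of 68 GPCRs, ion channels and transporters. Activity read out as percent inhibition of specific radioligand binding.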

[3] = target: Beta-2 adrenergic receptor (Homo sapiens) (UniProt P07550); test: Displacement of [3H] CGP-12177 from recombinant human beta2 receptor expressed in CHO cell membranes co-expressing human NBR1 at 10 uM after 60 mins by scintillation counting method relative to control; procedure, shortened: as §1
[4] = target: Sigma non-opioid intracellular receptor 1 (Homo sapiens) (UniProt Q99720); test: Displacement of [3H] haloperidol from sigma1 receptor in human Jurkat cells at 10 uM after 4 hrs by scintillation counting method relative to control; format: cell-based; procedure, shortened: as §1
[5] = target: Metabotropic glutamate receptor 5 (Rattus norvegicus, UniProt P31424); test: Positive allosteric modulation of rat mGlu5 receptor expressed in HEK cells assessed as increase in glutamate-induced calcium flux incubated for 142 secs followed by glutamate addition measured after 120 secs by Fluo4-AM dye based fluorescence assay; format: functional, cell-based
Chain of Metabotropic glutamate receptor 5 (P31424 whole entry): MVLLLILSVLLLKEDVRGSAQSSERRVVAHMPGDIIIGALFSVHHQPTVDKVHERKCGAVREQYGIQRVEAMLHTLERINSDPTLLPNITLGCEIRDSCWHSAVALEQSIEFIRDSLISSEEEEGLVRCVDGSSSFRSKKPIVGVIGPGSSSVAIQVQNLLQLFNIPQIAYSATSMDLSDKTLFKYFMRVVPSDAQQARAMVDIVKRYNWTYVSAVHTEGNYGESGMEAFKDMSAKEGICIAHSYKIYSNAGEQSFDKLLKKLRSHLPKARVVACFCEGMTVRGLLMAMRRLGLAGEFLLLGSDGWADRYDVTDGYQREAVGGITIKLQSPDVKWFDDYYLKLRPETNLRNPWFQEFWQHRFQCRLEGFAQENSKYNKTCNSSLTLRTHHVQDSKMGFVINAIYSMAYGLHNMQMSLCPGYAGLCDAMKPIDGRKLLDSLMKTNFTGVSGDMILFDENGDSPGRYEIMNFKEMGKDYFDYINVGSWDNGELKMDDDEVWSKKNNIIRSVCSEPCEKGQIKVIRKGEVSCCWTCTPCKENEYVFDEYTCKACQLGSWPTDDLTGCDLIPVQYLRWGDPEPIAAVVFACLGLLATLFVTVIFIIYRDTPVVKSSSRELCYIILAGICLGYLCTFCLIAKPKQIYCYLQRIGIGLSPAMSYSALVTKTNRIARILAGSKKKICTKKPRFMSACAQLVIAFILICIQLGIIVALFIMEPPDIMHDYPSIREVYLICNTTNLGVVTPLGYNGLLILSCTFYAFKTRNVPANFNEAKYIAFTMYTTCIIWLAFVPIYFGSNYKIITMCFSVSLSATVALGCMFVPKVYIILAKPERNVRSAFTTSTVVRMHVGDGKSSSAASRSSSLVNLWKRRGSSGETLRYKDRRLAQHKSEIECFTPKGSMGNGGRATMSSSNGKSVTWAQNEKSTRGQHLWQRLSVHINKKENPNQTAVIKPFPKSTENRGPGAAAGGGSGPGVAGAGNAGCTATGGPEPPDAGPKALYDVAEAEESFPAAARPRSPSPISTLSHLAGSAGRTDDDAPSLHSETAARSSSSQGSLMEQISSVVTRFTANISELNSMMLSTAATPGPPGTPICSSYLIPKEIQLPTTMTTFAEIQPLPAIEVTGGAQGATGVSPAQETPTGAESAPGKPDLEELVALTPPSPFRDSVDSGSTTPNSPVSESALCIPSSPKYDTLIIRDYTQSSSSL

Cytochrome P450 1A2 = target: T1, Cytochrome P450 1A2 (Homo sapiens, UniProt P05177); test: Inhibition of CYP1A2 in human liver microsomes using phenacetin as substrate preincubated for 15 mins followed by NADPH addition measured after 8 mins by LC-MS/MS analysis; format: ADME
T1 sequence (P05177 whole entry): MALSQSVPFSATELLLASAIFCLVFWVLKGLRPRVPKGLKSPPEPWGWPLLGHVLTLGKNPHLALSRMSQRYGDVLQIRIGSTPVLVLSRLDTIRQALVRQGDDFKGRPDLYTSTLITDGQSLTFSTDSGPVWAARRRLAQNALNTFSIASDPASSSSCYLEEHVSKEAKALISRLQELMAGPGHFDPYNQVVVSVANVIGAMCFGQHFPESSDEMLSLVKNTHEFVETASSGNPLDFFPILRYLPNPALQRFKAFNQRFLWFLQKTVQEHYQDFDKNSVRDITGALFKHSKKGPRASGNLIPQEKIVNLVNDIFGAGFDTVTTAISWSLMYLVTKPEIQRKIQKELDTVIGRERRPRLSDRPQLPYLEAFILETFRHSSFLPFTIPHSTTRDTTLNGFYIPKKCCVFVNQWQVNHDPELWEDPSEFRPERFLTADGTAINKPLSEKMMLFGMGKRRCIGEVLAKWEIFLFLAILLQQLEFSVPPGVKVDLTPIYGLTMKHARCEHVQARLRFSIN

[6] = target: 5-hydroxytryptamine receptor 3A (Homo sapiens) (UniProt P46098); test: Displacement of [3H] GR-65630 from full length human recombinant 5-HT3 receptor expressed in HEK293 cell membranes at 10 uM after 60 mins by scintillation counting method relative to control; procedure, shortened: as §1
[7] = target: Acetylcholine receptor subunit alpha (Homo sapiens) (UniProt P02708); test: Displacement of [125I] alpha-Bungarotoxin from alpha1 nAChR in human rhabdomyosarcoma cell membranes at 10 uM after 120 mins by scintillation counting method relative to control; procedure, shortened: as §1
Rattus norvegicus [8] = organism: Rattus norvegicus; test: Displacement of [3H] muscimol from Wistar rat central GABAA at 10 uM measured after 10 mins by scintillation counting method relative to control; procedure, shortened: as §1
[9] = target: Cysteinyl leukotriene receptor 1 (Homo sapiens) (UniProt Q9Y271); test: Displacement of [3H] LTD4 from recombinant human CysLT1 receptor expressed in CHOK1 cell membranes at 10 uM after 30 mins by scintillation counting method relative to control; procedure, shortened: as §1
Chain of Cysteinyl leukotriene receptor 1 (Homo sapiens) (Q9Y271 whole entry): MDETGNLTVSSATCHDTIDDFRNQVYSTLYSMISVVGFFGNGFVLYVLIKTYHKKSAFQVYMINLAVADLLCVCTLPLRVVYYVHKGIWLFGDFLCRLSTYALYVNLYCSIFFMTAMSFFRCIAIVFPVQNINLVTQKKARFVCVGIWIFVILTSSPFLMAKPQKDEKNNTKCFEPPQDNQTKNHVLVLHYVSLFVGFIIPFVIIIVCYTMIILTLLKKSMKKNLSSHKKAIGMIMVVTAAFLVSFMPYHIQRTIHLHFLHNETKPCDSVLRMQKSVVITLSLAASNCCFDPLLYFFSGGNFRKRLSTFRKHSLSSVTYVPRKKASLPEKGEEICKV

[10] = target: Metabotropic glutamate receptor 1 (Rattus norvegicus, UniProt P23385); test: Positive allosteric modulation of rat mGlu1 receptor expressed in HEK cells assessed as increase in glutamate-induced calcium flux incubated for 142 secs followed by glutamate addition measured after 120 secs by Fluo4-AM dye based fluorescence assay; format: functional, cell-based
[11] = target: Alpha-1B adrenergic receptor (Rattus norvegicus) (UniProt P15823); test: Displacement of [3H] prazosin from Wistar rat alpha1b receptor at 10 uM measured after 60 mins by scintillation counting method relative to control; procedure, shortened: as §1
[12] = target: Histamine H1 receptor (Homo sapiens) (UniProt P35367); test: Displacement of [3H] pyrilamine from recombinant human H1 receptor expressed in CHOK1 cell membranes at 10 uM after 180 mins by scintillation counting method relative to control
Chain of Histamine H1 receptor (Homo sapiens) (P35367 whole entry): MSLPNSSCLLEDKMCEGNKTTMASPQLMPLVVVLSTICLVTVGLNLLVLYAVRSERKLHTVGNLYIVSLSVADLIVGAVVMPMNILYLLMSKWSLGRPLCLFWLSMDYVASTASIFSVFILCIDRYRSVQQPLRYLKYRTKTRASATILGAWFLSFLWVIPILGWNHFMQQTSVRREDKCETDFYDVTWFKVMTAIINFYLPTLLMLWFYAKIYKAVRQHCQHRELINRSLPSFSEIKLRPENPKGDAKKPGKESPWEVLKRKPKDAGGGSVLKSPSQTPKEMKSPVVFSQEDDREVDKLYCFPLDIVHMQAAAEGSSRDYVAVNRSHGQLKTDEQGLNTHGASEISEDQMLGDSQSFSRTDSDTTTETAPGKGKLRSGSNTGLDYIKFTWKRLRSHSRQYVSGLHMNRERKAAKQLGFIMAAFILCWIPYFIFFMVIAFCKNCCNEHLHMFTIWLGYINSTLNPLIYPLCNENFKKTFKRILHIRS
Procedure, shortened: (§2)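 Single-concentration screen at 10 μM within a commercial lead-profiling panel of 68 GPCRs, ion channels and transporters. Activity read as percent inhibition of specific radioligand binding to each target.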

[13] = target: Glutamate NMDA receptor (Rattus norvegicus) (UniProt P35439+Q00959+Q00960+Q00961+Q62645+Q8VHN2+Q9R1M7); test: Displacement of [3H]-MDL-105519 from glutamate NMDA receptor glycine binding site in Wistar rat cerebral cortical membrane at 10 uM after 30 mins by scintillation counting method relative to control; procedure, shortened: as §2
[14] = target: Delta-type opioid receptor (Homo sapiens) (UniProt P41143); test: Displacement of [3H] naltrindole from recombinant human delta opioid receptor expressed in HEK293 cell membranes at 10 uM after 60 mins by scintillation counting method relative to control; procedure, shortened: as §1
Chain of Delta-type opioid receptor (Homo sapiens) (P41143 whole entry): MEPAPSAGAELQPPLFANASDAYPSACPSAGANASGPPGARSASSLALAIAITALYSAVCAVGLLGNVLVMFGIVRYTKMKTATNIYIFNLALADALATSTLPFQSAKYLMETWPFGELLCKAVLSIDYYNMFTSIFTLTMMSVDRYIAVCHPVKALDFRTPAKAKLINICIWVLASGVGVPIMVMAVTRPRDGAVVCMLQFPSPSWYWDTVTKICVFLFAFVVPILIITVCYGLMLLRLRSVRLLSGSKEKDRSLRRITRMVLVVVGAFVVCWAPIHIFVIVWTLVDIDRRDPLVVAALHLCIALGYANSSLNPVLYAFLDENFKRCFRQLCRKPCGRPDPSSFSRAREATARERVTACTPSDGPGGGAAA

[15] = target: Androgen receptor (Homo sapiens) (UniProt P10275); test: Displacement of [3H] methyltrienolone from androgen receptor in human LNCAP cells at 10 uM after 20 hrs by scintillation counting method relative to control; format: cell-based
Chain of Androgen receptor (Homo sapiens) (P10275 whole entry): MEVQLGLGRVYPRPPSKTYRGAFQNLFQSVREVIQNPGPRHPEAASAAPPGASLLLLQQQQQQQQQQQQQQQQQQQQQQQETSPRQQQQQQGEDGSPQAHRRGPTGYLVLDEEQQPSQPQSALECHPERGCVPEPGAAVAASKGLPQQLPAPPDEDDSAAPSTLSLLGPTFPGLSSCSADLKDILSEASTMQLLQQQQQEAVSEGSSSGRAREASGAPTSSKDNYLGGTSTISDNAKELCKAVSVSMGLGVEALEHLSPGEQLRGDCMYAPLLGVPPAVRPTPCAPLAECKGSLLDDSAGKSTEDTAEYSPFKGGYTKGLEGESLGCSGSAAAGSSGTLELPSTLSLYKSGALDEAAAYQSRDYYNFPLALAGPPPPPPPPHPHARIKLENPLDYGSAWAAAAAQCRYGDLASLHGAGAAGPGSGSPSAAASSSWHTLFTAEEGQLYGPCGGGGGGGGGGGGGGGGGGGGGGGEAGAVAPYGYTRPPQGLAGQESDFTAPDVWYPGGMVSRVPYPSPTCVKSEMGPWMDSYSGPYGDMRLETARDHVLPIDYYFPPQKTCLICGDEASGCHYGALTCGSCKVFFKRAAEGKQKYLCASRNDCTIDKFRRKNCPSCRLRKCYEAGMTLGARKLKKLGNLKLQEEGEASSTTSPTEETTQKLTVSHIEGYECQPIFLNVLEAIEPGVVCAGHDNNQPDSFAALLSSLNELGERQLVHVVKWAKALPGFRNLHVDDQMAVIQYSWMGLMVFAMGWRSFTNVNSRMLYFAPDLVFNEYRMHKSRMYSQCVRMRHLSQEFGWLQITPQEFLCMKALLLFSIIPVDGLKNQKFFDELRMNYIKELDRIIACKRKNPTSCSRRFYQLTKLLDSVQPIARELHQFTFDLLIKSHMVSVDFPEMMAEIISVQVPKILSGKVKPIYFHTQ

Rattus norvegicus [16] = organism: Rattus norvegicus; test: Displacement of [3H]-flunitrazepam from Wistar rat brain central GABA-A receptor at 10 uM measured after 60 mins by scintillation counting method relative to control; procedure, shortened: as §2
Cytochrome P450 2D6 = Cytochrome P450 2D6 (Homo sapiens, UniProt P10635); test: Inhibition of CYP2D6 in human liver microsomes using dextromethorphan as substrate preincubated for 15 mins followed by NADPH addition measured after 8 mins by LC-MS/MS analysis; format: ADME
[17] = Brain to plasma partition coefficient, Kp of the compound in C57BL/6 mouse at 10 mg/kg, ip measured after 360 mins by LC-MS/MS analysis; format: ADME, organism-based; settings: brain and plasma
Procedure, shortened: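 Mice given 10 mg/kg IP; time course out to 6 h with nonserial sampling of plasma and brain at each time point; Kp from brain/plasma levels.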

[18] = Brain to plasma partition coefficient, Kp of the compound in Sprague-Dawley rat at 0.2 to […], iv administered as cassette dose measured at […] post dose by LC-MS/MS analysis; format: ADME, organism-based; settings: brain and plasma

Q: For `COc1ccc(-c2c(C)nn3c(C(F)(F)F)cc(C)nc23)c(F)c1F`, which Time (Rattus norvegicus [1]) is on record?
A: 2 h

Q: And the IC50 (Cytochrome P450 2C9)?
A: 24.7 µM

Q: And the Activity (Mus musculus)?
A: 76.8%

Q: What about the inhibition [2] of the same compound?
A: < 50%

Q: And the inhibition [3]?
A: < 50%

Q: And the inhibition [4]?
A: < 50%

Q: What about the EC50 [5] of the same compound?
A: > 10 µM

Q: And the IC50 (Cytochrome P450 1A2)?
A: 3.08 µM

Q: And the inhibition [6]?
A: < 50%

Q: And the inhibition [7]?
A: < 50%

Q: What about the inhibition (Rattus norvegicus [8]) of the same compound?
A: < 50%

Q: And the inhibition [9]?
A: < 50%

Q: What about the EC50 [10] of the same compound?
A: > 10 µM

Q: And the inhibition [11]?
A: < 50%

Q: And the inhibition [12]?
A: < 50%

Q: And the inhibition [13]?
A: < 50%

Q: What about the inhibition [14] of the same compound?
A: < 50%

Q: What about the inhibition [15] of the same compound?
A: < 50%

Q: What about the inhibition (Rattus norvegicus [16]) of the same compound?
A: < 50%

Q: And the IC50 (Cytochrome P450 2D6)?
A: > 30 µM

Q: And the Kp at 6 h [17]?
A: 1.1

Q: And the Kp at […] [18]?
A: 4.3
